According to ChEMBL document CHEMBL1151702, “Using an aryl phenanthroimidazole moiety as a conjugated flexible intercalator to improve the hybridization efficiency of a triplex-forming oligonucleotide” (Bioorg Med Chem, 2008):

Assays:
Format in all cases: nucleic-acid assay
[1] = test system: Nucleic Acid; assay: Binding affinity to synthetic double stranded DNA D4 at 1.5 uM at pH 6.0 by thermal denaturation study
Method in brief: (§1)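 Parallel triplex melting: target duplex assembled from strands at 1.0 µM each, TFO third strand added at 1.5 µM. Buffer 20 mM sodium cacodylate, 100 mM NaCl, 10 mM MgCl₂, at the pH of the line. Samples heated to 80 °C for 5 min, cooled to 5 °C and held 30 min. Absorbance read at 260 nm while heating at 1.0 °C/min; Tm taken as the first-derivative maximum.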

[2] = test system: Nucleic Acid; assay: Binding affinity to synthetic double stranded DNA D3 at 1.5 uM at pH 6.0 by thermal denaturation study; method in brief: as §1
[3] = test system: Nucleic Acid; assay: Binding affinity to synthetic double stranded DNA D2 at 1.5 uM at pH 6.0 by thermal denaturation study; method in brief: as §1
[4] = test system: Nucleic Acid; assay: Binding affinity to synthetic oligonucleotide ON18 at 1.0 uM at pH 6.0 by thermal denaturation study
Method in brief: (§2)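 Duplex melting: complementary strands at 1.0 µM each in 20 mM sodium cacodylate, 100 mM NaCl, 10 mM MgCl₂, at the pH of the line. Annealed at 80 °C for 5 min, then cooled to 5 °C and held 30 min. UV absorbance read at 260 nm with heating at 1.0 °C/min; Tm is the maximum of the first-derivative curve.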

[5] = test system: Nucleic Acid; assay: Binding affinity to synthetic double stranded DNA D1 at 1.5 uM at pH 7.2 by thermal denaturation study; method in brief: as §1
[6] = test system: Nucleic Acid; assay: Binding affinity to synthetic double stranded DNA D1 at 1.5 uM at pH 6.0 by thermal denaturation study; method in brief: as §1
[7] = test system: Nucleic Acid; assay: Binding affinity to synthetic oligonucleotide ON19 at 1.0 uM at pH 6.0 by thermal denaturation study; method in brief: as §2
[8] = test system: Nucleic Acid; assay: Binding affinity to synthetic oligonucleotide ON19 at 1.0 uM at pH 7.2 by thermal denaturation study; method in brief: as §2
[9] = test system: Nucleic Acid; assay: Binding affinity to synthetic oligonucleotide ON20 at 1.0 uM at pH 7.0 by thermal denaturation study
Method in brief: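 DNA/RNA antiparallel duplex: each strand at 1.0 µM in 10 mM sodium phosphate, 140 mM NaCl, 1 mM EDTA, pH 7.0. Heated to 80 °C for 5 min, cooled to 5 °C and held 30 min. Absorbance followed at 260 nm during a 1.0 °C/min temperature ramp; Tm is the first-derivative maximum.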

[10] = test system: Nucleic Acid; assay: Binding affinity to synthetic double stranded DNA D1 at 1.5 uM at pH 5.0 by thermal denaturation study; method in brief: as §1

Cc1cn([C@H]2C[C@H](OP(=O)(O)OC[C@H]3O[C@@H](n4cc(C)c(=O)[nH]c4=O)C[C@@H]3O[PH](O)(O)OC[C@H]3O[C@@H](n4cc(C)c(=O)[nH]c4=O)C[C@@H]3OP(=O)(O)OC[C@H]3O[C@@H](n4cc(C)c(=O)[nH]c4=O)C[C@@H]3OP(=O)(O)OC[C@H]3O[C@@H](n4cc(C)c(=O)[nH]c4=O)C[C@@H]3O)[C@@H](COC[C@H](CCOc3ccc(-c4nc5c6ccccc6c6ccccc6c5[nH]4)cc3)OP(=O)(O)O[C@H]3C[C@H](n4cc(C)c(=O)[nH]c4=O)O[C@@H]3COP(=O)(O)O[C@H]3C[C@H](n4ccc(N)nc4=O)O[C@@H]3COP(=O)(O)O[C@H]3C[C@H](n4cc(C)c(=O)[nH]c4=O)O[C@@H]3COP(=O)(O)O[C@H]3C[C@H](n4cc(C)c(=O)[nH]c4=O)O[C@@H]3COP(=O)(O)O[C@H]3C[C@H](n4cc(C)c(=O)[nH]c4=O)O[C@@H]3COP(=O)(O)O[C@H]3C[C@H](n4ccc(N)nc4=O)O[C@@H]3COP(=O)(O)O[C@H]3C[C@H](n4ccc(N)nc4=O)O[C@@H]3COP(=O)(O)O[C@H]3C[C@H](n4ccc(N)nc4=O)O[C@@H]3COP(=O)(O)O[C@H]3C[C@H](n4ccc(N)nc4=O)O[C@@H]3CO)O2)c(=O)[nH]c1=O
Tm [1]: 35.5 °C
Tm [2]: 33 °C
Tm [3]: 30.5 °C
Tm [4]: 31.5 °C
Tm [5]: 33.5 °C
Tm [6]: 48.5 °C
Tm [7]: 51 °C
Tm [8]: 51 °C
Tm [9]: 53 °C

Cc1cn([C@H]2C[C@H](OP(=O)(O)OC[C@H]3O[C@@H](n4cc(C)c(=O)[nH]c4=O)C[C@@H]3O[PH](O)(O)OC[C@H]3O[C@@H](n4cc(C)c(=O)[nH]c4=O)C[C@@H]3OP(=O)(O)OC[C@H]3O[C@@H](n4cc(C)c(=O)[nH]c4=O)C[C@@H]3OP(=O)(O)OC[C@H]3O[C@@H](n4cc(C)c(=O)[nH]c4=O)C[C@@H]3O)[C@@H](COC[C@H](CCOc3ccc(-c4nc5c6ccccc6c6ccccc6c5[nH]4)c4ccccc34)OP(=O)(O)O[C@H]3C[C@H](n4cc(C)c(=O)[nH]c4=O)O[C@@H]3COP(=O)(O)O[C@H]3C[C@H](n4ccc(N)nc4=O)O[C@@H]3COP(=O)(O)O[C@H]3C[C@H](n4cc(C)c(=O)[nH]c4=O)O[C@@H]3COP(=O)(O)O[C@H]3C[C@H](n4cc(C)c(=O)[nH]c4=O)O[C@@H]3COP(=O)(O)O[C@H]3C[C@H](n4cc(C)c(=O)[nH]c4=O)O[C@@H]3COP(=O)(O)O[C@H]3C[C@H](n4ccc(N)nc4=O)O[C@@H]3COP(=O)(O)O[C@H]3C[C@H](n4ccc(N)nc4=O)O[C@@H]3COP(=O)(O)O[C@H]3C[C@H](n4ccc(N)nc4=O)O[C@@H]3COP(=O)(O)O[C@H]3C[C@H](n4ccc(N)nc4=O)O[C@@H]3CO)O2)c(=O)[nH]c1=O
Tm [1]: 26 °C
Tm [2]: 22.5 °C
Tm [3]: 21 °C
Tm [4]: 19.5 °C
Tm [5]: 18.5 °C
Tm [6]: 38.5 °C
Tm [7]: 47.5 °C
Tm [8]: 47.5 °C
Tm [9]: 49.5 °C

Cc1cn([C@H]2C[C@H](OP(=O)(O)OC[C@H]3O[C@@H](n4ccc(N)nc4=O)C[C@@H]3OP(=O)(O)OC[C@H]3O[C@@H](n4cc(C)c(=O)[nH]c4=O)C[C@@H]3OP(=O)(O)O[C@@H](CCOc3ccc(-c4nc5c6ccccc6c6ccccc6c5[nH]4)cc3)COC[C@H]3O[C@@H](n4cc(C)c(=O)[nH]c4=O)C[C@@H]3OP(=O)(O)OC[C@H]3O[C@@H](n4cc(C)c(=O)[nH]c4=O)C[C@@H]3O[PH](O)(O)OC[C@H]3O[C@@H](n4cc(C)c(=O)[nH]c4=O)C[C@@H]3OP(=O)(O)OC[C@H]3O[C@@H](n4cc(C)c(=O)[nH]c4=O)C[C@@H]3OP(=O)(O)OC[C@H]3O[C@@H](n4cc(C)c(=O)[nH]c4=O)C[C@@H]3O)[C@@H](COC[C@H](CCOc3ccc(-c4nc5c6ccccc6c6ccccc6c5[nH]4)cc3)OP(=O)(O)O[C@H]3C[C@H](n4cc(C)c(=O)[nH]c4=O)O[C@@H]3COP(=O)(O)O[C@H]3C[C@H](n4cc(C)c(=O)[nH]c4=O)O[C@@H]3COP(=O)(O)O[C@H]3C[C@H](n4ccc(N)nc4=O)O[C@@H]3COP(=O)(O)O[C@H]3C[C@H](n4ccc(N)nc4=O)O[C@@H]3COP(=O)(O)O[C@H]3C[C@H](n4ccc(N)nc4=O)O[C@@H]3COP(=O)(O)O[C@H]3C[C@H](n4ccc(N)nc4=O)O[C@@H]3CO)O2)c(=O)[nH]c1=O
Tm [1]: 42 °C
Tm [2]: 37 °C
Tm [3]: 35.5 °C
Tm [4]: 37.5 °C
Tm [5]: 37 °C
Tm [6]: 51.5 °C
Tm [7]: 49 °C
Tm [8]: 50.5 °C
Tm [9]: 49.5 °C

Cc1cn([C@H]2C[C@H](OP(=O)(O)OC[C@H]3O[C@@H](n4ccc(N)nc4=O)C[C@@H]3OP(=O)(O)OC[C@H]3O[C@@H](n4cc(C)c(=O)[nH]c4=O)C[C@@H]3OP(=O)(O)OC[C@H]3O[C@@H](n4cc(C)c(=O)[nH]c4=O)C[C@@H]3OP(=O)(O)OC[C@H]3O[C@@H](n4cc(C)c(=O)[nH]c4=O)C[C@@H]3O[PH](O)(O)OC[C@H]3O[C@@H](n4cc(C)c(=O)[nH]c4=O)C[C@@H]3OP(=O)(O)OC[C@H]3O[C@@H](n4cc(C)c(=O)[nH]c4=O)C[C@@H]3OP(=O)(O)OC[C@H]3O[C@@H](n4cc(C)c(=O)[nH]c4=O)C[C@@H]3O)[C@@H](COC[C@H](CCOc3ccc(-c4ncc[nH]4)c4ccccc34)OP(=O)(O)O[C@H]3C[C@H](n4cc(C)c(=O)[nH]c4=O)O[C@@H]3COP(=O)(O)O[C@H]3C[C@H](n4cc(C)c(=O)[nH]c4=O)O[C@@H]3COP(=O)(O)O[C@H]3C[C@H](n4ccc(N)nc4=O)O[C@@H]3COP(=O)(O)O[C@H]3C[C@H](n4ccc(N)nc4=O)O[C@@H]3COP(=O)(O)O[C@H]3C[C@H](n4ccc(N)nc4=O)O[C@@H]3COP(=O)(O)O[C@H]3C[C@H](n4ccc(N)nc4=O)O[C@@H]3CO)O2)c(=O)[nH]c1=O
Tm [6]: 10.5 °C
Tm [10]: 33 °C

Cc1cn([C@H]2C[C@H](OP(=O)(O)OC[C@H]3O[C@@H](n4ccc(N)nc4=O)C[C@@H]3OP(=O)(O)OC[C@H]3O[C@@H](n4cc(C)c(=O)[nH]c4=O)C[C@@H]3OP(=O)(O)O[C@@H](CCOc3ccc(-c4nc5c6ccccc6c6ccccc6c5[nH]4)c4ccccc34)COC[C@H]3O[C@@H](n4cc(C)c(=O)[nH]c4=O)C[C@@H]3OP(=O)(O)OC[C@H]3O[C@@H](n4cc(C)c(=O)[nH]c4=O)C[C@@H]3O[PH](O)(O)OC[C@H]3O[C@@H](n4cc(C)c(=O)[nH]c4=O)C[C@@H]3OP(=O)(O)OC[C@H]3O[C@@H](n4cc(C)c(=O)[nH]c4=O)C[C@@H]3OP(=O)(O)OC[C@H]3O[C@@H](n4cc(C)c(=O)[nH]c4=O)C[C@@H]3O)[C@@H](COC[C@H](CCOc3ccc(-c4nc5c6ccccc6c6ccccc6c5[nH]4)c4ccccc34)OP(=O)(O)O[C@H]3C[C@H](n4cc(C)c(=O)[nH]c4=O)O[C@@H]3COP(=O)(O)O[C@H]3C[C@H](n4cc(C)c(=O)[nH]c4=O)O[C@@H]3COP(=O)(O)O[C@H]3C[C@H](n4ccc(N)nc4=O)O[C@@H]3COP(=O)(O)O[C@H]3C[C@H](n4ccc(N)nc4=O)O[C@@H]3COP(=O)(O)O[C@H]3C[C@H](n4ccc(N)nc4=O)O[C@@H]3COP(=O)(O)O[C@H]3C[C@H](n4ccc(N)nc4=O)O[C@@H]3CO)O2)c(=O)[nH]c1=O
Tm [1]: 17.5 °C
Tm [2]: 33.5 °C
Tm [3]: 24 °C
Tm [4]: 20.5 °C
Tm [5]: 15 °C
Tm [6]: 46.5 °C
Tm [7]: 38.5 °C
Tm [8]: 38.5 °C
Tm [9]: 42.5 °C

Cc1cn([C@H]2C[C@H](OP(=O)(O)OC[C@H]3O[C@@H](n4cc(C)c(=O)[nH]c4=O)C[C@@H]3OP(=O)(O)OC[C@H]3O[C@@H](n4cc(C)c(=O)[nH]c4=O)C[C@@H]3O[PH](O)(O)OC[C@H]3O[C@@H](n4cc(C)c(=O)[nH]c4=O)C[C@@H]3OP(=O)(O)OC[C@H]3O[C@@H](n4cc(C)c(=O)[nH]c4=O)C[C@@H]3OP(=O)(O)OC[C@H]3O[C@@H](n4cc(C)c(=O)[nH]c4=O)C[C@@H]3O)[C@@H](COC[C@@H](CCOc3ccc(-c4nc5c6ccccc6c6ccccc6c5[nH]4)cc3)OP(=O)(O)O[C@H]3C[C@H](n4ccc(N)nc4=O)O[C@@H]3COP(=O)(O)O[C@H]3C[C@H](n4cc(C)c(=O)[nH]c4=O)O[C@@H]3COP(=O)(O)O[C@H]3C[C@H](n4cc(C)c(=O)[nH]c4=O)O[C@@H]3COP(=O)(O)O[C@H]3C[C@H](n4cc(C)c(=O)[nH]c4=O)O[C@@H]3COP(=O)(O)O[C@H]3C[C@H](n4ccc(N)nc4=O)O[C@@H]3COP(=O)(O)O[C@H]3C[C@H](n4ccc(N)nc4=O)O[C@@H]3COP(=O)(O)O[C@H]3C[C@H](n4ccc(N)nc4=O)O[C@@H]3COP(=O)(O)O[C@H]3C[C@H](n4ccc(N)nc4=O)O[C@@H]3CO)O2)c(=O)[nH]c1=O
Tm [4]: 34.5 °C
Tm [5]: 25 °C
Tm [6]: 43.5 °C
Tm [7]: 51 °C
Tm [8]: 50.5 °C
Tm [9]: 51 °C
